Results as given in PMC3064798 (Nucleic Acids Research, 2011).

Key:
[1] = molecular target: T1, DeepVent(exo^−) polymerase (Pyrococcus sp., UniProt Q51334, D141A/DEL493-1029/E143A); assay: PEP; format: biochemical; settings: for Incorporation bias (analog IC50/HOMedUTP IC50): DeepVent(exo^−)
T1 sequence (Q51334 with tags, fused parts or gaps D141A/E143A/DEL493-1029): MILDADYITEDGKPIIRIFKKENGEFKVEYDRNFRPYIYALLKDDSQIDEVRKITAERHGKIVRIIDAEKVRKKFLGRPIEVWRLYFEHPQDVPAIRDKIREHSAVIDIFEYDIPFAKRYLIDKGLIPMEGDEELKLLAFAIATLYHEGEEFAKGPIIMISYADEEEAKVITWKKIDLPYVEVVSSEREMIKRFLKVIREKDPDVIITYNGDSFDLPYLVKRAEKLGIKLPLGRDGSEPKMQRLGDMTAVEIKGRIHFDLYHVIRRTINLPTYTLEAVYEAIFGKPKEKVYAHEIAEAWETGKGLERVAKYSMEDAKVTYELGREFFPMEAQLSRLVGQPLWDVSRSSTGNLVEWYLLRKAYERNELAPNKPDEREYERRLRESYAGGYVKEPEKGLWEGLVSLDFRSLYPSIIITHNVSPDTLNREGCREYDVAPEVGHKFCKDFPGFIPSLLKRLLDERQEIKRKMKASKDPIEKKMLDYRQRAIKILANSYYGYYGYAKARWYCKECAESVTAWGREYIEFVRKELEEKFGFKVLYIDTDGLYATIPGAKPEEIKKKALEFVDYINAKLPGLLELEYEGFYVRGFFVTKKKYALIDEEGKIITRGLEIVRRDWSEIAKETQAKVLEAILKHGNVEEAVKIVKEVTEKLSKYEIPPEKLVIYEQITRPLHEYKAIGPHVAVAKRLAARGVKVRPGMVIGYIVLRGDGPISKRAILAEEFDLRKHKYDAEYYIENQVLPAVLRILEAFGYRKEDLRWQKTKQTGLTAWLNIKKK
Method in brief: (§1)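 Polymerase end-point assay for single-base incorporation. 5 nM BODIPY-FL-labelled primer-1 was hybridised to 40 nM oligoTemplate-4, with the interrogation base complementary to dU. Absence of a +1 band on the 377 gel image at 100 μM counts as not active. IC50 was averaged from triplicates ± 1 SD. Incorporation bias is the analog IC50 divided by the natural-nucleotide (HOMedUTP) IC50.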

[2] = Photochemical cleavage studies; format: physicochemical; settings: for DT50 values (time at which 50% of 2-nitrobenzyl groups were photochemically cleaved): 365 nm UV, incorporated in primer-1/oligoTemplate-4; for DT50 in sodium azide compared with the FBD solution: 50 mM sodium azide vs FBD; for DT50 faster than the parent dU.I analog: azide solution
Method in brief: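 Analogs (100 nM final) were incorporated as in PEP on BODIPY-FL primer-1/oligoTemplate-4 (10 nM/80 nM). Reactions were quenched in FBD solution (20% formamide, 10 mM Na2EDTA pH 8.0, Blue Dextran) or 50 mM sodium azide. Samples were irradiated at 365 nm for various times, then iced, mixed with formamide stop solution and run on an AB 377 sequencer. DT50 is the time for 50% cleavage, from triplicates ± 1 SD.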

[3] = molecular target: T2, Therminator II polymerase (Thermococcus sp., UniProt Q56366, A485L/D141A/E143A/Y409V); assay: PEP; format: biochemical; settings: for Incorporation bias (analog IC50/HOMedUTP IC50): Therminator II
T2 sequence (Q56366 1-775 D141A/E143A/Y409V/A485L): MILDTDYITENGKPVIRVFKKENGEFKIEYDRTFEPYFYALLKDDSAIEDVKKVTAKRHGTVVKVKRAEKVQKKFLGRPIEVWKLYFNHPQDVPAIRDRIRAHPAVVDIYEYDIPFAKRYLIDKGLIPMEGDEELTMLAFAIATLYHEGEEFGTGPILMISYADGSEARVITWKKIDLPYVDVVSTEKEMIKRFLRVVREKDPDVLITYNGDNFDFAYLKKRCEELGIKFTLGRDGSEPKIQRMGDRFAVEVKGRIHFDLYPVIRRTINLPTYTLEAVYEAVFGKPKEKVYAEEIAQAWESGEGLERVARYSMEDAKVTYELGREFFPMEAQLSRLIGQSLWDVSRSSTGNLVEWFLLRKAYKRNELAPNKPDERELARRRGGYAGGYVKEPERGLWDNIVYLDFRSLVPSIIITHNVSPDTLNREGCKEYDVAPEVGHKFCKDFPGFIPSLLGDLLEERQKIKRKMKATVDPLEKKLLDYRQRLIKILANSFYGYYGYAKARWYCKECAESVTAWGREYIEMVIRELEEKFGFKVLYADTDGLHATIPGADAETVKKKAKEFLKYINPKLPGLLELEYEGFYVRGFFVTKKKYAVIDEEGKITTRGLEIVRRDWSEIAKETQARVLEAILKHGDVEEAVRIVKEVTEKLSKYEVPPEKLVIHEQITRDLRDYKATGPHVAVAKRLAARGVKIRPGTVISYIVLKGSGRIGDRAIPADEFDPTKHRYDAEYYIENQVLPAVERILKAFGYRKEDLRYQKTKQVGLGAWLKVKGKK
Method in brief: as §1

Row | Compound | IC50 [1] [nM] | Incorporation bias (analog IC50/HOMedUTP IC50) [1] | DT50 values (time at which 50% of 2-nitrobenzyl groups were photochemically cleaved) ([2]; 50 mM NaN3) [s] | DT50 in sodium azide compared with the FBD solution [2] | DT50 values (time at which 50% of 2-nitrobenzyl groups were photochemically cleaved) ([2]; FBD solution) [s] | DT50 faster than the parent dU.I analog [2] | IC50 [3] [nM] | Incorporation bias (analog IC50/HOMedUTP IC50) [3]
1 | CC(OCc1cn([C@H]2C[C@H](O)[C@@H](COP(=O)(O)OP(=O)(O)OP(=O)(O)O)O2)c(=O)[nH]c1=O)c1ccccc1[N+](=O)[O-] (mixture of isomers) [dU.II, 5-[1-(2-Nitrophenyl)ethyloxy]methyl-2'-deoxyuridine-5’-triphosphate] | 17 ± 1 | 6.3 | 2.0 ± 0.1 | approximately three-fold lower | 7.4 ± 1.2 | 33-60% | 14 ± 1 | 1.9
2 | CC(C)C(OCc1cn([C@H]2C[C@H](O)[C@@H](COP(=O)(O)OP(=O)(O)OP(=O)(O)O)O2)c(=O)[nH]c1=O)c1ccccc1[N+](=O)[O-] (mixture of isomers) [dU.III, 5-[1-(2-Nitrophenyl)-2-methyl-propyloxy]methyl-2'-deoxyuridine-5’-triphosphate] | 220 ± 20 | 80 | 2.4 ± 0.2 | approximately three-fold lower | 8.8 ± 0.8 | 33-60% | 140 ± 10 | 20
3 | O=c1[nH]c(=O)n([C@H]2C[C@H](O)[C@@H](COP(=O)(O)OP(=O)(O)OP(=O)(O)O)O2)cc1COCc1ccccc1[N+](=O)[O-] [dU.I, 5-(2-Nitrobenzyloxy)methyl-2'-deoxyuridine-5’-triphosphate] | 4.9 ± 1 | 1.8 | 3.2 ± 0.1 | approximately three-fold lower | 8.7 ± 0.9 |  | 5.7 ± 0.4 | 0.8
